1 molecule from ChEMBL document CHEMBL1671864, “First assessment in humans of the safety, tolerability, pharmacokinetics, and ex vivo pharmacodynamic antimalarial activity of the new artemisinin derivative artemisone” (Antimicrob Agents Chemother, 2008) can be followed below.

Values after ≈ are worked out from the molar mass of the structure shown.

In general, Cmax refers to the highest concentration seen after dosing. One may read the CL/F as the apparent clearance, not corrected for the fraction that reaches the circulation. As usually defined, the MRT is the average time that molecules of a dose stay in the body. As usually defined, the Tmax is the time from dosing to the highest level. A word on the AUC: it is concentration integrated over time. Low readings indicate low exposure, high ones high exposure. In general, half-life refers to how long it takes for the measured level to halve. Read a high half-life as slow decline. Usually IC50 stands for the point on the concentration scale where inhibition reaches its midpoint.

A short description of data set [1]: Cmax in healthy human plasma at 10 mg, po administered as single ascending doses as solution during 10 hrs overnight fasting state. The class given is ADME, organism-based. Further details: dose 10 mg, route oral. The essentials: (§1)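 Healthy Caucasian male volunteers, single oral dose with 240 ml water after a 10-h overnight fast. Heparinised venous blood was drawn predose and at 0.25–14 h. Plasma was stored frozen. Parent drug and metabolites M1–M3 were measured by LC/MS-MS (MRM, deuterated internal standard). Noncompartmental analysis gave Cmax observed, t1/2 = 0.693/kel (terminal regression) and MRT = AUMC/AUC. Values are geometric means.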

The subject of data set [2] is Homo sapiens. The data set is described as follows: Toxicity in healthy human assessed as occurrence of changes in electrocardiogram parameters at 80 mg, po administered daily for 3 days as four 20-mg immediate-release tablets during 10 hrs overnight fasting state. The class given is organism-based. The following applies: in vivo. The method, boiled down: (§2)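 Healthy Caucasian men received single ascending doses (10–40 mg solution, 80 mg tablets) or 3-day daily tablet courses, all fasting, with randomized placebo controls. Supine blood pressure, heart rate and resting 12-lead ECG were recorded before and after dosing.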

Data set [3] concerns Homo sapiens. The data set is described as follows: Toxicity in healthy human assessed as occurrence of changes in electrocardiogram parameters at 10 to 80 mg, po administered as single ascending doses during 10 hrs overnight fasting state. The class given is organism-based. The following applies: in vivo. The method, boiled down: as §2
A short description of data set [4]: Apparent oral clearance in healthy human at 80 mg, po administered as four 20 mg immediate release tablets daily for 3 days during 10 hrs overnight fasting state measured after 1 day. Format: ADME, organism-based. The following applies: in vivo. The method, boiled down: (§3)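 Healthy Caucasian males took 40 mg (2×20-mg IR tablets) or 80 mg (4 tablets) orally daily for 3 days after a 10-h fast. Plasma parent drug was measured by LC/MS-MS from predose to 14 h after the first and third doses. Noncompartmental analysis: AUC by log-linear trapezoid extrapolated via kel, CL/F = dose/AUC, V/F = CL/F÷kel, geometric means.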

A short description of data set [5]: Mean residence time in healthy human at 40 mg, po administered as single ascending doses as solution during 10 hrs overnight fasting state. The following applies: in vivo. The class given is ADME, organism-based. The method, boiled down: as §1
Data set [6] is described as follows: Tmax in healthy human plasma at 80 mg, po administered as four 20 mg immediate release tablets daily for 3 days during 10 hrs overnight fasting state measured after 3 day. The class given is ADME, organism-based. The method, boiled down:
(§4)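 Healthy Caucasian men (8 active, 4 placebo per dose) dosed with tablets daily for 3 days after 10-h fast. Lithium-heparin plasma sampled predose and 0.25–14 h after day-1 and day-3 doses, stored frozen. Parent and M1–M3 quantified by LC/MS-MS in positive-ion MRM. Tmax taken directly from observed individual data.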

Data set [7] in a line: Apparent oral clearance in healthy human at 40 mg, po administered as two 20 mg immediate release tablets daily for 3 days during 10 hrs overnight fasting state measured after 3 day. The following applies: in vivo. Format: ADME, organism-based. The method, boiled down: as §3
Data set [8] in a line: AUC in healthy human plasma at 10 mg, po administered as single ascending doses as solution during 10 hrs overnight fasting state. The class given is ADME, organism-based. Further details: dose 10 mg, time < 10 hr, route oral. The essentials: (§5)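 Single ascending oral doses in healthy Caucasian men, given fasted (10-h overnight) with 240 ml water: 10, 20, 30 or 40 mg as oral solution, or 80 mg as IR tablets. Parent plasma levels by LC/MS-MS over 0.25–14 h. Noncompartmental analysis: kel by terminal-phase least-squares regression, AUC extrapolated to infinity, CL/F = dose/AUC, V/F = CL/F÷kel.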

Data set [9] in a line: AUC in healthy human plasma at 80 mg, po administered as single immediate release tablets during 10 hrs overnight fasting state. Set-up: dose 80 mg, time < 10 hr, route oral. Format: ADME, organism-based. The essentials:
as §5

For a further data set, the system named is Plasma. The data set is described as follows: Ratio of Cmax in healthy human plasma at 80 mg, po administered as four 20 mg immediate release tablets daily for 3 days during 10 hrs overnight fasting state measured after 1 day to Cmax in healthy human plasma at 80 mg, po administered as four 20 mg immediate release tablets daily for 3 days during 10 hrs overnight fasting state measured after 3 day. Format: ADME, organism-based. The following applies: in vivo. The essentials: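 Healthy Caucasian men took tablets daily for 3 days with 240 ml water after 10-h fast. Plasma sampled 0.25–14 h after first and last doses, artemisone measured by LC/MS-MS. Accumulation ratio is Cmax or AUC0-∞ after last dose divided by that after first dose. Noncompartmental analysis, geometric means with 95% CI.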

Data set [10] in a line: Apparent oral clearance in healthy human at 40 mg, po administered as single ascending doses as solution during 10 hrs overnight fasting state. Format: ADME, organism-based. The following applies: in vivo. The method, boiled down: as §5
Data set [11] has as its system Homo sapiens. Nature of the data set: Toxicity in healthy human assessed as decrease in glutamate dehydrogenase level at 80 mg, po administered daily for 3 days as four 20-mg immediate-release tablets during 10 hrs overnight fasting state measured after 2 days last post treatment. The conditions noted are these: in vivo, 48 h. The class given is organism-based.
A short description of data set [12]: AUC in healthy human plasma at 20 mg, po administered as single ascending doses as solution during 10 hrs overnight fasting state. The class given is ADME, organism-based. Set-up: time < 10 hr, dose 20 mg, route oral. The essentials:
as §5

The nature of data set [13]: Tmax in healthy human plasma at 80 mg, po administered as single immediate release tablets during 10 hrs overnight fasting state. The class given is ADME, organism-based. The essentials: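 Healthy Caucasian male volunteers (n=6 active, 2 placebo, randomized), single 80 mg dose as four 20-mg tablets with 240 ml water after 10-h fast. Venous lithium-heparin plasma sampled predose and 0.25–14 h; analysed by LC/MS-MS (MRM, deuterated internal standard). Noncompartmental analysis; Tmax observed directly; MRT = AUMC/AUC with extrapolation to infinity via kel.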

For data set [14], the system named is Homo sapiens. Nature of the data set: Toxicity in healthy human assessed as occurrence of clinically relevant changes in vital signs at 40 mg, po administered daily for 3 days as two 20-mg immediate-release tablets during 10 hrs overnight fasting state. Format: organism-based. The conditions noted are these: in vivo. The essentials: as §2
Data set [15] in a line: Mean residence time in healthy human at 10 mg, po administered as single ascending doses as solution during 10 hrs overnight fasting state. The conditions noted are these: in vivo. The class given is ADME, organism-based. The method, boiled down: as §1
Data set [16] is described as follows: AUC in healthy human plasma at 40 mg, po administered as two 20 mg immediate release tablets daily for 3 days during 10 hrs overnight fasting state measured after 1 day. Format: ADME, organism-based. Further details: time < 10 hr, dose 40 mg, route oral. The method, boiled down: as §3
The nature of data set [17]: Half life in healthy human plasma at 30 mg, po administered as single ascending doses as solution during 10 hrs overnight fasting state. Format: ADME, organism-based. The essentials:
as §1

The nature of data set [18]: Apparent volume of distribution with respect to the bioavailability in healthy human at 40 mg, po administered as two 20 mg immediate release tablets daily for 3 days during 10 hrs overnight fasting state measured after 3 day. The class given is ADME, organism-based. The conditions noted are these: in vivo, read-out: Vc/F. The essentials:
as §3

Data set [19] is described as follows: Tmax in healthy human plasma at 80 mg, po administered as four 20 mg immediate release tablets daily for 3 days during 10 hrs overnight fasting state measured after 1 day. The class given is ADME, organism-based. The method, boiled down:
as §4

For data set [20], the system named is Homo sapiens. Nature of the data set: Toxicity in healthy human assessed as increase in alanine aminotransferase level at 80 mg, po administered daily for 3 days as four 20-mg immediate-release tablets during 10 hrs overnight fasting state measured after 24 hrs last post treatment. The class given is organism-based. The following applies: in vivo.
A further data set relates to Plasmodium falciparum. The data set is described as follows: Antimalarial activity against Plasmodium falciparum K1 in human plasma assessed as inhibition of hypoxanthine uptake by intraerythrocytic malaria parasites by hypoxanthine incorporation assay. Format: functional, organism-based. The method, boiled down:
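K1 or TM90-C2A parasites were sorbitol-synchronized and cultured in RPMI 1640. Drug was diluted in drug-free human serum (0.04–40 ng/ml) or subject plasma was diluted twofold (8–8,192). Parasites were added at 2% hematocrit, 1% parasitemia (>95% rings), and [3H]hypoxanthine uptake was measured over 48 h. IC50 or ID50 came from concentration or dilution-response curves. Equivalent concentration = ID50 × IC50.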

Data set [21] is described as follows: AUC in healthy human plasma at 40 mg, po administered as single ascending doses as solution during 10 hrs overnight fasting state. The class given is ADME, organism-based. Set-up: time < 10 hr, dose 40 mg, route oral. The essentials: as §5

In [1], `C[C@H]1[C@H](N2CCS(=O)(=O)CC2)O[C@@H]2O[C@@]3(C)CC[C@H]4[C@H](C)CC[C@@H]1[C@@]24OO3` [ARTEMIFONE] showed a Cmax of 40 ng/mL. Further, the Activity result in the data set on Homo sapiens [2], in the data set with Homo sapiens [3], with Homo sapiens [11], in the data set with Homo sapiens [14] and in the data set with Homo sapiens [20] was “Non-toxic” in each case. The values for the apparent clearance CL/F in data set [4], in data set [7] and in [10] were 3880 mL/min, 3500 mL/min and 5640 mL/min, respectively. Besides, the mean residence time (MRT) in data set [5] was determined as 2.39 h; in data set [15], 0.98 h. Besides, the time of peak concentration (Tmax) came to 1.5 h in data set [6], 0.875 h in [13] and 1.5 h in [19]. For the same molecule, the exposure (AUC) at 10 h was determined as 29.5 ng·h/mL in [8]; 282 ng·h/mL in data set [9]; 65.7 ng·h/mL in data set [12]; 184 ng·h/mL in [16]; 118 ng·h/mL in [21]. In the data set on Plasma, the Ratio stood at 84%. Besides, in data set [17], the half-life was 3.14 h. For the same molecule, the Vd/F in [18] worked out at 16.1 L/kg. The IC50 with Plasmodium falciparum stood at 0.6 ng/mL (≈ 1.49 nM).
